The subject of one test is Geotrichum candidum. Nature of the test: Antifungal activity against Geotrichum candidum AS2.498 at 100 ug/disk after 24 hrs. Type of test: functional, organism-based.
A further test has as its system Enterococcus faecalis. Nature of the test: Antimicrobial activity against Enterococcus faecalis ATCC 19433 at 100 ug/disk after 24 hrs. Type of test: functional, organism-based. The gist of the method:
(§1)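 Bacteria grown on Mueller-Hinton agar. Paper disks (6 mm) bearing 100 µg compound placed on the agar. Plates incubated at 37 °C for 24 h and examined for a zone of inhibition.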

The subject of another test is Streptococcus mutans. In words: Antimicrobial activity against Streptococcus mutans ATCC 25175 at 100 ug/disk after 24 hrs. Type of test: functional, organism-based. The gist of the method: as §1
The test system of a further test is Bacillus subtilis. Nature of the test: Antimicrobial activity against Bacillus subtilis ATCC 6633 at 100 ug/disk after 24 hrs. The conditions noted are these: for zone of inhibition at 100 µg/disc: ATCC 6633, 24 h, read-out: IZ.
The subject of the next test is Micrococcus luteus. In words: Antimicrobial activity against Sarcina lutea CMCC B28001 at 100 ug/disk after 24 hrs. Type of test: functional, organism-based. Summed up:
as §1

The subject of the next test is Staphylococcus aureus. In words: Antimicrobial activity against Staphylococcus aureus ATCC 6538 at 100 ug/disk after 24 hrs. Type of test: functional, organism-based. Summed up: as §1
In a further test the test system is Aspergillus fumigatus. Nature of the test: Antifungal activity against Aspergillus fumigatus ATCC 10894 at 100 ug/disk after 24 hrs. Type of test: functional, organism-based.
Another test has as its system Candida albicans. In words: Antifungal activity against Candida albicans ATCC 10231 at 100 ug/disk after 24 hrs. Type of test: functional, organism-based.

Calls of active or inactive are those of the source. No cut-off for these calls is given here.

`O=C1C[C@@H]2SS[C@@]34C[C@@H]1[C@@H]([C@H]2O)N3C(=O)[C@@]12C[C@H]3C(=O)C[C@H](SS1)[C@H](O)[C@H]3N2C4=O`: the outcome in the test with Geotrichum candidum, with Enterococcus faecalis, with Streptococcus mutans, in the test with Bacillus subtilis, with Micrococcus luteus and with Staphylococcus aureus was inactive. For the same compound, the outcome with Aspergillus fumigatus and in the test on Candida albicans was inactive.

Take `O=C1C[C@@H]2SS[C@@]34C[C@@H]1[C@@H]([C@H]2O)N3C(=O)[C@@]12C[C@H]3C(=O)[C@H](S1)[C@H](O)[C@H](O)[C@H]3N2C4=O`: the result with Geotrichum candidum, in the test with Enterococcus faecalis, in the test with Streptococcus mutans, with Bacillus subtilis, with Micrococcus luteus and with Staphylococcus aureus was inactive. Besides, the result in the test on Aspergillus fumigatus and in the test on Candida albicans was inactive.

On to `O=C1C[C@@H]2S[C@@]34C[C@@H]1[C@@H]([C@H]2O)N3C(=O)[C@@]12C[C@H]3C(=O)C[C@H](S1)[C@H](O)[C@H]3N2C4=O`, for which the result in the test on Geotrichum candidum, in the test with Enterococcus faecalis, in the test with Streptococcus mutans, with Bacillus subtilis, in the test with Micrococcus luteus and with Staphylococcus aureus was inactive. Further, the result with Aspergillus fumigatus and in the test on Candida albicans was inactive.

As for `O=C1C[C@H]2SS[C@@]34C[C@@H]1[C@@H]([C@H]2O)N3C(=O)[C@@]12C[C@H]3C(=O)C[C@@H](S1)[C@H](O)[C@H]3N2C4=O` [EPICOCCIN A], the outcome with Geotrichum candidum, with Enterococcus faecalis, in the test with Streptococcus mutans, in the test with Micrococcus luteus, in the test with Staphylococcus aureus and with Aspergillus fumigatus was inactive. Further, the outcome with Candida albicans was inactive. For the same compound, the zone of inhibition at 100 µg/disc with Bacillus subtilis was found to be 12 mm.

For `O=C(O)c1cn(C2CC2)c2cc(N3CCNCC3)c(F)cc2c1=O` [CIPROFLOXACIN], the zone of inhibition at 100 µg/disc in the test with Bacillus subtilis amounted to 28 mm.

The record behind these values is ChEMBL document CHEMBL1141273, “Epicoccins A-D, epipolythiodioxopiperazines from a Cordyceps-colonizing isolate of Epicoccum nigrum” (2007).
